Shown are actives, neighbours in structure and some others; about 2.2% of the full set was active somewhere.
DYRK1A inh: rat Dyrk1A kinase inhibitors, primary screen, biochemical, single point, plate reader; Dual specificity tyrosine-phosphorylation-regulated kinase 1A (Rattus norvegicus), Q63470; ADP-Glo luminescence, NFATc1 peptide; inhibition, % at 12.5 µM; actives 0.43% (n = 310,000); AID 504441, 2011; in the data active = inhibition above about 50%
CAL PDZ FP-1: untagged CAL PDZ binding inhibitors, primary screen, biochemical, fluorescence polarization, HTS | actives 0.92% (n = 300,000) | Golgi-associated PDZ and coiled-coil motif-containing protein (Homo sapiens), Q9HD26 | inhibition, % at 24.9 µM | purified CAL PDZ, TMR-peptide fluorescence polarization, 1 h;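 active = mean inhibition of at least 30% with at least half of replicates also reaching 30%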
Rtt109 HAT inh: inhibitors of C. albicans Rtt109/Vps75 HAT, primary screen, biochemical, ThioGlo CoA-SH fluorescence, plate reader. inhibition, % at 34.9 µM. Histone acetyltransferase RTT109 (Candida albicans (strain SC5314 / ATCC MYA-2876)), …. purified Rtt109/Vps75, 4 h. actives 0.16% (n = 330,000);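 active = inhibition of at least 50% in every replicate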
CDK5 p35 inh: inhibitors of human CDK5/p35 kinase, primary screen, biochemical, single concentration. actives 0.01% (n = 330,000). Recombinant CDK5/p35, ADP-Glo luminescence, 60 min. Cyclin-dependent kinase 5 (Homo sapiens) + Cyclin-dependent kinase 5 activator 1 (Homo …. inhibition, % at 10 µM;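 active = highest replicate inhibition of at least 50% and at least 75% of replicates reaching 50%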
Target sequence (Q00535 whole entry, looked up): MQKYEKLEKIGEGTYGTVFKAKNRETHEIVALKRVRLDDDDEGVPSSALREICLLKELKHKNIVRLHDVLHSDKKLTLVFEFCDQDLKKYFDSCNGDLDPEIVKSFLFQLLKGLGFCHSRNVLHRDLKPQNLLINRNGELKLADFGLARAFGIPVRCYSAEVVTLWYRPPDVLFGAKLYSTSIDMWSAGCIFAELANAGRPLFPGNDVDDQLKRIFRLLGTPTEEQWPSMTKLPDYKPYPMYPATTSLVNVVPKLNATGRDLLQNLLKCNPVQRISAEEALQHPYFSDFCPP
Target sequence (Q15078 whole entry, looked up): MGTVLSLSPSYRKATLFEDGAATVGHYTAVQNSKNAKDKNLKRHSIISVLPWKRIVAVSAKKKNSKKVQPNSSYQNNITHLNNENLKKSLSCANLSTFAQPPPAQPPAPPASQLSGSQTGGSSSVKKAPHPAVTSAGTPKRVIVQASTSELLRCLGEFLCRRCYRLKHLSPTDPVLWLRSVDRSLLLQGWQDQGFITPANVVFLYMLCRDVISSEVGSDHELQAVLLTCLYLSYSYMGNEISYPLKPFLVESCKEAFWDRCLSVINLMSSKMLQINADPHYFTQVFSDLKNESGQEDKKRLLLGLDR
CAL PDZ FP-2: CAL PDZ peptide-binding inhibitors, primary screen, biochemical, fluorescence polarization, Cer-tagged CAL PDZ, HTS. purified CAL PDZ, TMR-peptide fluorescence polarization, 1 h. inhibition, % at 20 µM. actives 0.02% (n = 330,000). AID 504414, 2011;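 active = highest replicate inhibition of at least 40%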
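material = purified tagged CAL PDZ domain construct (CerCALP) | buffer or medium = sodium phosphate/NaCl buffer pH 7.4 with TCEP, IgG, Thesit | reagent = TMR-labelled reporter peptide T*-PRC34 bound in PDZ groove | incubation = 1 h room-temperature incubation prior to read | measured by = fluorescence polarization (mP) | evaluation = percent inhibition from loss of millipolarization | control set = unlabelled peptide and DMSO controls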
dFosB activator: activators of delta FosB homodimer, primary screen, biochemical, fluorescence polarization, TAMRA-CDK5 oligo, single point; activation, % at 25 µM; AID 493131, 2011; Protein FosB (Mus musculus), P13346; actives 0.99% (n = 340,000); purified delta FosB; percent of positive-control signal above neutral wells;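 active = mean activation above about 17%, with every replicate also reaching it, limit read from the data, passing the limit was not always enough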
Large screens that a line does not name were inactive.

CCCCOc1ccc(N(CC(=O)NCc2ccccc2)C(=O)c2csnn2)cc1	none
Cc1sc2nc(CN3CCN(c4ccc(O)cc4)CC3)[nH]c(=O)c2c1C	CAL PDZ FP-1 44.5 (no result: DYRK1A inh)
Cc1cccc(C)c1C(OCCN(C)C)C1CCCCC1 (stereo not given)	none
CCOC(=O)c1sc(NC(=O)CSc2nc(C)cc(C)c2C#N)c(C#N)c1C	none
COc1ccc(CN2C(=O)c3cccnc3C2=O)cc1S(=O)(=O)N(C)c1cccc(C)c1	CAL PDZ FP-1 47.4
CCN(CC(=O)NCc1ccc(Cl)cc1)C(=O)C(C)Sc1ccccc1 (stereo not given)	none
CC1(C)C2CCC1(C)C(OCC[N+](C)(C)CC(=O)OC1CCCCC1)C2 (stereo not given)	Rtt109 HAT inh 58
Cc1cc(C)n(C(=O)c2cccc(S(=O)(=O)N3CCOCC3)c2)n1	CAL PDZ FP-1 63.6
Cc1ccc(NC(=O)CN(C)C(=O)COc2cccc3ccc(C)nc23)cc1	CAL PDZ FP-1 71
COc1ccc(C(=O)N/C(=C\c2cn(S(=O)(=O)N(C)C)c3ccccc23)C(=O)N2CCN(C)CC2)cc1	none
CCCCNC(=O)CCc1c(C)nc2nc(-c3cc(OC)cc(OC)c3)nn2c1C	none (no result: Rtt109 HAT inh)
COc1ccc(C(=O)NCC(=O)N/N=C/c2cn[nH]c2-c2ccccc2)cc1	none
CN(CC(=O)Nc1cccc(F)c1)C(=O)c1cc([N+](=O)[O-])ccc1N1CCCCC1	none
Oc1ccc(/C=N/Nc2ccnc3cc(Cl)ccc23)c(O)c1	dFosB activator inconclusive
COc1ccccc1CC(=O)Nc1ccc(NC(=O)c2cccs2)cc1	dFosB activator 17 (no result: CAL PDZ FP-1)
O=c1[nH]cc(S(=O)(=O)Nc2ccc3c(c2)OCO3)c(=O)[nH]1	none
COc1ccc(C(=O)COC(=O)[C@@H](NS(=O)(=O)c2ccccc2)C(C)C)cc1	none (no result: CAL PDZ FP-1)
COc1ccc(NC(=S)Nc2ccc3nsnc3c2)cc1	Rtt109 HAT inh 54.2
COc1c(/C=C2\SC(=Nc3ccccc3Cl)NC2=O)cccc1[N+](=O)[O-]	DYRK1A inh 53
O=C(Nc1nnc(Cc2ccccc2)s1)c1ccco1	none
COc1ccc(OC)c(/C=C2\SC(=S)N(C(C(=O)O)c3ccccc3)C2=O)c1 (stereo not given)	Rtt109 HAT inh 66
CCOC(=O)C1CCN(C(=O)/C(=C/c2ccccc2)NC(=O)c2ccccc2)CC1	CAL PDZ FP-1 51 (no result: CAL PDZ FP-2)
CCCC(=O)NCCCc1nc2ccccc2n1C(C)C	none
CCOc1ccccc1C(=O)NCC(=O)OCc1csc(CC(=O)Nc2ccc(C)cc2)n1	CAL PDZ FP-1 65
O=C(CCN1C(=O)C2C3CC(C(Br)C3Br)C2C1=O)OCC(=O)c1ccccc1 (stereo not given)	none
Cc1ccc(NC(=O)Cc2noc3ccccc23)cc1	none
COCCCNC(=O)Cc1ccc(S(=O)(=O)N2CCOCC2)s1	CAL PDZ FP-1 43
O=c1c2cc(F)ccc2sn1-c1ccc(F)cc1	Rtt109 HAT inh inconclusive
N/C(=N\c1nc(CSc2ccccn2)cc(=O)[nH]1)Nc1ccc(Cl)cc1Cl	CAL PDZ FP-1 78
C=C(C)CCOC(=O)C(CC(=O)O)NCc1ccco1 (stereo not given)	CAL PDZ FP-1 49.5
O=C(Nc1nc2c(F)cc(F)cc2s1)c1ccco1	none
COCCNC(=O)COC(=O)c1cccnc1SC	none
O=C1CCC([N+](=O)[O-])C(c2cc3c(cc2Cl)OCO3)N1 (stereo not given)	none
COc1ccc(NC(=O)CC#N)cc1OC	CAL PDZ FP-1 30.2 (no result: CAL PDZ FP-2)
O=C(NCc1cccc(Cl)c1)C1CCC(=O)N(CCCN2CCCC2=O)C1 (stereo not given)	CAL PDZ FP-1 70
Cc1nnc(SCC(=O)c2ccc(S(=O)(=O)N3CCOCC3)cc2)n1-c1ccccc1	CAL PDZ FP-1 73 (no result: DYRK1A inh)
CN(C)CCCCOc1ccc(Br)cc1Cl	CAL PDZ FP-1 83.5
Nc1cc(Cl)ccc1Nc1ccncc1	none
COc1ccc(CN(C)CC(=O)Nc2cc(OC)c([N+](=O)[O-])cc2C)c(OC)c1	none
CCOC(=O)c1cc(-c2ccc(OC)cc2)nc2c1c(C)nn2CCC(N)=S	none
COc1cccc(CN2CCC(C(=O)Nc3ccc(-c4cccc(C)c4)cc3)CC2)c1O	dFosB activator 40.2
COC(=O)C1CCN(C(=O)C2CC(=O)N(c3ccc(C)c(Cl)c3)C2)CC1 (stereo not given)	none (no result: CAL PDZ FP-1)
Cc1oc(S(=O)(=O)N2CCCCC2)cc1NC(=O)Nc1ccc(F)cc1	CAL PDZ FP-1 45
O=C1NC[C@H](Cc2ccccc2)N(CC2CCN(CCc3ccc(-c4ccccc4)cc3)CC2)C1=O	none (no result: DYRK1A inh)
O=C(CSc1nnc(-c2ccccn2)n1Cc1ccccc1)Nc1ccc2c(c1)OCO2	CAL PDZ FP-1 32 (no result: CAL PDZ FP-2)
Cc1ccc(/C=N/Nc2ccnc3cc(Cl)ccc23)c(C)c1	dFosB activator 49
CC(=O)OCCNc1cc(Sc2nc3ccccc3[nH]2)c2nonc2c1[N+](=O)[O-]	Rtt109 HAT inh 70.2
COc1ccc(C(C)(C)C)cc1NC(=O)COC(=O)c1cnc(C)cn1	none
CCc1cc([N+](=O)[O-])cc(CC)c1N	DYRK1A inh 70 (no result: CAL PDZ FP-1)
Cc1cc(C)c(NC(=O)Cn2nnc(C(=O)NCCc3ccccc3)c2N)c(C)c1	none
Cc1ccc(NC(=O)Cc2sc(C)nc2-c2ccc(C)cc2)cc1	none
O=C(CSc1nnc(-c2cccc(F)c2)o1)NC1CCCC1	none
CCOc1nc(NCCO)nc(Nc2ccc([N+](=O)[O-])cc2)n1	none
Cc1cc(NC(=O)Cn2c(=O)oc3ccccc32)no1	none (no result: CAL PDZ FP-1)
Cc1cc2[nH]c(=O)c(=O)[nH]c2cc1S(=O)(=O)NC1CCC(C)CC1 (stereo not given)	none
Cc1ccc(CN2CCCC(C(=O)N3CCCC3)C2)cc1 (stereo not given)	none
Cc1cccc(Nc2nc(N3CCN(C)CC3)nc(N)c2[N+](=O)[O-])c1	CAL PDZ FP-1 36
CCCCOc1ccc(NC(=O)Nc2nnc(C)s2)cc1	CAL PDZ FP-1 60
c1ccc2c(c1)CC/C2=N/Nc1nc2ccccc2[nH]1	dFosB activator 31
CCOC(=O)C1CCN(c2ccccc2CN2CCN(c3ccccc3OCC)CC2)CC1	none
CCOc1ccc2nc(SCC(=O)NCc3ccc4c(c3)OCO4)[nH]c2c1	none
COc1ccccc1N1CCN(C(=O)CNC(=O)c2ccc(Cl)cc2Cl)CC1	none
